In brackets after ≈: the same amount, converted by molar mass. Activity calls are given as the source filed them.
Columns and labels:
[1] = tested on: L1210; test: Antitumor activity against mouse L1210 cells allografted in BDF1 mouse; type: functional
[2] = tested on: Mus musculus; test: Toxicity in BDF1 mouse allografted with mouse L1210 cells at 400 mg/kg; type: organism-based; set-up: dose 400 mg/kg; details: in vivo
How it was run: (§1)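 Toxicity was recorded as lethality to BDF1 mice during the in vivo L1210 lymphoid leukemia screen. Compounds were given at 12.5, 50, 200 or 400 mg/kg.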

[3] = tested on: Mus musculus; test: Toxicity in BDF1 mouse allografted with mouse L1210 cells at 12.5 mg/kg; type: organism-based; set-up: dose 12.5 mg/kg; details: in vivo; how it was run: as §1
[4] = Cytotoxicity against human 9KB cells; type: functional; details: read-out: ED50 (the source's name)
How it was run: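 9KB cell culture assay run under the National Cancer Institute programme with compounds supplied in DMF solution. Values are ED50 in μg/ml, and ≤4 μg/ml is taken as the significance criterion.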

[5] = tested on: Mus musculus; test: Toxicity in BDF1 mouse allografted with mouse L1210 cells at 50 mg/kg; type: organism-based; set-up: dose 50 mg/kg; details: in vivo; how it was run: as §1
[6] = tested on: Mus musculus; test: Toxicity in BDF1 mouse allografted with mouse L1210 cells at 200 mg/kg; type: organism-based; set-up: dose 200 mg/kg; details: in vivo; how it was run: as §1

| SMILES | Activity [1] | Activity [2] | Activity [3] | EC50 [4] [µg/mL] | Activity [5] | Activity [6] |
| --- | --- | --- | --- | --- | --- | --- |
| COC(=O)C1=C(C(=O)OC)C2(C)C=CC1O2 (stereo not given) | inactive | Toxic | Non-toxic | 3 (≈ 13.4 µM) | Toxic | Toxic |
| COC(=O)C1=C(C(=O)OC)C2CCC1C2 | inactive | Non-toxic |  | 100 (≈ 476 µM) |  | Non-toxic |
| COC(=O)C1CC2OC2C(C)C1C(=O)OC (stereo not given) | inactive | Non-toxic |  | 100 (≈ 438 µM) |  | Non-toxic |
| C1=CCC2OC2C1 (stereo not given) | inactive | Toxic |  | 130 (≈ 1350 µM) |  | Non-toxic |
| COC(=O)[C@@H]1[C@H](C(=O)OC)[C@@H]2C=C[C@@H]1O2 | inactive | Non-toxic |  | 100 (≈ 471 µM) |  | Non-toxic |
| COC(=O)C1=C(C(=O)OC)[C@@]2(C)O[C@H]1[C@@H]1O[C@@H]12 | inactive | Toxic | Non-toxic | 3 (≈ 12.5 µM) | Toxic | Toxic |
| C1OCC2OC12 (stereo not given) | inactive | Non-toxic |  | 100 (≈ 1160 µM) |  | Non-toxic |
| COC(=O)C1=C(C(=O)OC)[C@H]2C[C@H]1[C@@H]1O[C@@H]12 | inactive | Toxic |  | 22 (≈ 98.1 µM) |  | Non-toxic |
| COC(=O)C1=C(C(=O)OC)[C@H]2O[C@H]1[C@@H]1O[C@@H]12 | inactive | Toxic | Non-toxic | 1.5 (≈ 6.63 µM) | Toxic | Toxic |
| COC(=O)[C@@H]1[C@H]2O[C@@H]([C@H]3O[C@H]32)[C@@H]1C(=O)OC | inactive | Non-toxic |  | 100 (≈ 438 µM) |  | Non-toxic |
| COC(=O)[C@@H]1[C@H](C(=O)OC)[C@@H]2C=C[C@@H]1C2 | inactive | Non-toxic |  | 100 (≈ 476 µM) |  | Non-toxic |
| COC(=O)C1CC=CC(C)C1C(=O)OC (stereo not given) | inactive | Non-toxic |  | 48 (≈ 226 µM) |  | Non-toxic |
| C1CC2CC1C1OC21 (stereo not given) | inactive | Non-toxic |  | 100 (≈ 908 µM) |  | Non-toxic |
| COC(=O)C1=C(C(=O)OC)C2CCC1O2 | inactive | Non-toxic |  | 22 (≈ 104 µM) |  | Non-toxic |
| COC(=O)[C@@H]1[C@H]2C[C@@H]([C@@H]3O[C@H]23)[C@@H]1C(=O)OC | inactive | Non-toxic |  | 100 (≈ 442 µM) |  | Non-toxic |
| COC(=O)C1=C(C(=O)OC)C2C=CC1C2 | inactive | Non-toxic |  | 100 (≈ 480 µM) |  | Non-toxic |
